Reference: ChEMBL document CHEMBL4725242, “Discovery of GS-9688 (Selgantolimod) as a Potent and Selective Oral Toll-Like Receptor 8 Agonist for the Treatment of Chronic Hepatitis B” (J Med Chem, 2020)
Active and inactive are the calls of the source.

What was measured:
[1] = AUC (infinity) in Beagle dog at 0.5 mg/kg, po administered via gavage by HPLC-MS analysis; assay type: ADME, organism-based, Canis lupus familiaris; parameters: route oral, time infinity, dose 0.5 mg/kg; conditions: in vivo
Summary of the method: (§1)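 Oral dosing in 2% ethanol/40% PEG 300/58% 0.01N HCl: Sprague Dawley rats 5 mg/kg, beagle dogs 0.5 mg/kg, cynomolgus monkeys 3 mg/kg.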

PBMC = experiment: Immunomodulatory activity in human primary hepatocytes infected with HBV assessed as stimulation of CD8+T cell response to virus by measuring degradation of cccDNA treated with media from PBMC stimulated with 10 nM compound for 10 days; assay type: functional, cell-based; conditions: time 10.0 day
[2] = Immunomodulatory activity in human primary hepatocytes infected with HBV assessed as stimulation of CD8+T cell response to virus by measuring decrease in HBsAg production treated with media from PBMC stimulated with 10 nM compound for 10 days relative to control; assay type: functional; parameters: scale not given: the % may be the effect or the level left; conditions: time 10 day
[3] = Cmax in Beagle dog at 0.5 mg/kg, po administered via gavage by HPLC-MS analysis; assay type: ADME, organism-based, Canis lupus familiaris; parameters: route oral, dose 0.5 mg/kg; conditions: in vivo; summary of the method: as §1
[4] = Half life in cynomolgus monkey at 0.1 mg/kg, iv administered as 30 mins infusion by HPLC-MS analysis; assay type: ADME, organism-based, Macaca fascicularis; conditions: in vivo
Summary of the method: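 30-min intravenous infusion: Sprague Dawley rats 1 mg/kg, beagle dogs 0.25 mg/kg, cynomolgus monkeys 0.1 mg/kg; n = 3 per species, reported as mean ± SD.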

[5] = Apparent permeability across basolateral to apical side in human Caco2 cells measured after 1 to 2 hrs by LC-MS/MS analysis; conditions: Caco-2
[6] = Selectivity index, ratio of CC50 for human MT4 cells to EC50 for TLR8 in human cryopreserved PBMC assessed as induction of IL-12p40 production
[7] = target: T1, Interferon-induced helicase C domain-containing protein 1 (Homo sapiens) (UniProt Q9BYX4); experiment: Agonist activity at human MDA5 expressed in HEK293 cells assessed as induction of IFN-inducible ISG54 promoter activity up to 10 uM after overnight incubation by secreted lucia luciferase reporter gene assay; assay type: cell-based; conditions: dose microM <=10
T1 sequence (whole entry): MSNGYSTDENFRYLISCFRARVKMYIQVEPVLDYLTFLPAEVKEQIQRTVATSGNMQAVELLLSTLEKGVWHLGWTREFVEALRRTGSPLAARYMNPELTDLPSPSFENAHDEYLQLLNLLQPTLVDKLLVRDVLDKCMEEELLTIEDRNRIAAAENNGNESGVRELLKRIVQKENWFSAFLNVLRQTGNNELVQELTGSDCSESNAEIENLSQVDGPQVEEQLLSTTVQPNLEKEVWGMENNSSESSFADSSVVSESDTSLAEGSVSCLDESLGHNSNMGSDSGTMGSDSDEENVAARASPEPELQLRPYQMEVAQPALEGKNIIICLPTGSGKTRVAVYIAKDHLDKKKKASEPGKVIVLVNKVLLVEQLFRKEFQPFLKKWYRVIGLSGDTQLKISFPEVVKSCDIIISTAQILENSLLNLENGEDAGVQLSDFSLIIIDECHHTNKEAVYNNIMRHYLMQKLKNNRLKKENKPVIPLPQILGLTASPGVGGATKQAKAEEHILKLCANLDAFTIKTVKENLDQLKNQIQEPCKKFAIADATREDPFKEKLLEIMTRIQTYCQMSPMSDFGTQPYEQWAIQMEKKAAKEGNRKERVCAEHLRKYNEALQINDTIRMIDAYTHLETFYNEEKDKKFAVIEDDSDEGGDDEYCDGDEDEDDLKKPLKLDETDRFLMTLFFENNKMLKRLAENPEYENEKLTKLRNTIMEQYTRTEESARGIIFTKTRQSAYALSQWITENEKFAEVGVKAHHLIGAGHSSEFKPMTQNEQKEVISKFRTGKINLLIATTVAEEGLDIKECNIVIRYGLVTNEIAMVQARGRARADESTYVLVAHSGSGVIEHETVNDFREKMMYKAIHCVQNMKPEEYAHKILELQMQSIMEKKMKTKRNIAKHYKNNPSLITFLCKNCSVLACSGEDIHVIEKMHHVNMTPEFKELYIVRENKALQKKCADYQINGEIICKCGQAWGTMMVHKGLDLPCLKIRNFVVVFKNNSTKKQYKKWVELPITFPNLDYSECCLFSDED
Summary of the method: (§2)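 HEK293 cells stably expressing individual human TLRs or other innate immune receptors, used as reporter gene assays. Minimum effective concentration defined as the level giving a 3-fold rise over background.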

[8] = target: T2, Toll-like receptor 7 (Homo sapiens) (UniProt Q9NYK1); experiment: Agonist activity at human TLR7 expressed in HEK293 cells assessed as increase in NF-kappaB activation incubated for 24 hrs by quanti-blue SEAP reporter gene assay; assay type: cell-based; conditions: filed as agonist; summary of the method: as §2
T2 sequence (whole entry): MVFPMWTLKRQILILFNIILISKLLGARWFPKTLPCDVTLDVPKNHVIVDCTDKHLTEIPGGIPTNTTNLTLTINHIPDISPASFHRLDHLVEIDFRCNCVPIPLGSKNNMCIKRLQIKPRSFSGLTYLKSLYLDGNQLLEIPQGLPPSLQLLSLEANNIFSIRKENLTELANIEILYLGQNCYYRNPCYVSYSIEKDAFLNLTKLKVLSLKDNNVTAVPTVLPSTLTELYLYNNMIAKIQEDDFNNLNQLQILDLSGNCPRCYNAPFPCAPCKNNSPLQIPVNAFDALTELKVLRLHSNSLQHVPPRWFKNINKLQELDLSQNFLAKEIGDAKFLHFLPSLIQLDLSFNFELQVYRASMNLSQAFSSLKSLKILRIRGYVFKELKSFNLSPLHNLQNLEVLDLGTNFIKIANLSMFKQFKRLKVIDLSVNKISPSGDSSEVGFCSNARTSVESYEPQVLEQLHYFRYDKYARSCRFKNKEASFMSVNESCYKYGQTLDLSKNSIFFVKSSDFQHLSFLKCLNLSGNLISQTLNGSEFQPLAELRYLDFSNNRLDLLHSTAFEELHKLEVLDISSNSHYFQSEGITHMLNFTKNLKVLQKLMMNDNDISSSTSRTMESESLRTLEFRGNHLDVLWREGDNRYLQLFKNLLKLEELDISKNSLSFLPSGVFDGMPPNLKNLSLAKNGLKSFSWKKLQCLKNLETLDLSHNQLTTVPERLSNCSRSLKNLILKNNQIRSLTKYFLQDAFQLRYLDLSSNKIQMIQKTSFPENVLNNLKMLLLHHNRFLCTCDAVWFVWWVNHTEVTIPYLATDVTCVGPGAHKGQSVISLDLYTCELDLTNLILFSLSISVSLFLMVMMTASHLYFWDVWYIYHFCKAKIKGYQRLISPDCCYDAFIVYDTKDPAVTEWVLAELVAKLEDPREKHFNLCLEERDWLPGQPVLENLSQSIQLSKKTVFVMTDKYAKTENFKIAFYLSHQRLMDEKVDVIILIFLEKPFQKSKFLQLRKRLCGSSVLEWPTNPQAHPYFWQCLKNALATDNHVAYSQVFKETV

[9] = Cytotoxicity against human MT4 cells assessed as reduction in cell viability measured after 4 to 5 days by celltiter-glo assay; assay type: cell-based; conditions: time 4-5 day
[10] = Drug excretion in bile duct-cannulated Sprague-Dawley rat urine; assay type: ADME; conditions: in vivo

- AUC(0-inf) [1]: 0.0118 µM·h
- Cmax [3]: 9.7 nM
- half-life [4]: 40.2 min
- Papp B→A [5]: 11 ×10⁻⁶ cm/s
- Activity [7]: inactive
- MEC [8]: 5.2 µM
- Drug excretion [10]: Active
Structure (SMILES): CCCC[C@](C)(CO)Nc1nc(N)nc2cc(F)cnc12 [SELGANTOLIMOD]
- Activity (PBMC): inactive
- Activity [2]: >50%
- Ratio CC50/EC50 [6]: 77
- CC50 [9]: 17 µM
